The subject of series [1] is Mus musculus. The series is described as follows: Antidepressant like activity in Albino Swiss mouse assessed as reduction of immobility time at 5 mg/kg, ip administered 30 mins before test measured during final 4 mins of the 6 mins session by forced swimming test (reference value: 165 +/- 9.6 sec). To be noted: route intraperitoneal. Format: functional.
For series [2], the system named is Mus musculus. Put plainly: Antidepressant like activity in Albino Swiss mouse assessed as reduction of immobility time at 10 mg/kg, ip administered 30 mins before test measured during final 4 mins of the 6 mins session by forced swimming test (reference value: 165 +/- 9.6 sec). The note with it: route intraperitoneal. Format: functional.
Series [3] has as its system Mus musculus. Put plainly: Antidepressant like activity in Albino Swiss mouse assessed as reduction of immobility time at 20 mg/kg, ip administered 30 mins before test measured during final 4 mins of the 6 mins session by forced swimming test (reference value: 165 +/- 9.6 sec). Format: functional. To be noted: route intraperitoneal.
For series [4], the system named is Mus musculus. The series is described as follows: Antidepressant like activity in Albino Swiss mouse assessed as reduction in immobility time at 10 mg/kg, ip administered 30 mins before test measured during final 4 mins of the 6 mins session by forced swimming test. On the set-up: scale not given: the % may be the effect or the level left. To be noted: route intraperitoneal. Format: functional.

Series [5] relates to Mus musculus. The series is described as follows: Neurotoxicity in Albino Swiss mouse assessed as effect on number of crossings at 10 mg/kg, ip administered 30 mins before test measured for 2 to 6 mins. The note with it: in vivo. On the set-up: dose 10 mg/kg, route intraperitoneal. Format: toxicity, organism-based. The essentials: (§1)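 Spontaneous locomotor activity in mice, recorded over 2–6 min (the swim-test observation window) or over a 30-min session. Drug was suspended in 1% aqueous Tween 80 and given ip at 10 ml/kg, 30 min beforehand, with vehicle-injected controls. Tests ran blind during the light phase (09.00–14.00 h), using 7–10 animals per dose, each used once.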

In series [6] the test system is Mus musculus. The series is described as follows: Neurotoxicity in Albino Swiss mouse assessed as effect on number of crossings at 10 mg/kg, ip administered 30 mins before test measured for 30 mins. The format is toxicity, organism-based. On the set-up: dose 10 mg/kg, route intraperitoneal. The note with it: in vivo, 0.5 h. The procedure, abridged:
as §1

Series [7] addresses T1, 5-hydroxytryptamine receptor 1A (Rattus norvegicus, UniProt P19327).
T1 sequence (P19327 whole entry): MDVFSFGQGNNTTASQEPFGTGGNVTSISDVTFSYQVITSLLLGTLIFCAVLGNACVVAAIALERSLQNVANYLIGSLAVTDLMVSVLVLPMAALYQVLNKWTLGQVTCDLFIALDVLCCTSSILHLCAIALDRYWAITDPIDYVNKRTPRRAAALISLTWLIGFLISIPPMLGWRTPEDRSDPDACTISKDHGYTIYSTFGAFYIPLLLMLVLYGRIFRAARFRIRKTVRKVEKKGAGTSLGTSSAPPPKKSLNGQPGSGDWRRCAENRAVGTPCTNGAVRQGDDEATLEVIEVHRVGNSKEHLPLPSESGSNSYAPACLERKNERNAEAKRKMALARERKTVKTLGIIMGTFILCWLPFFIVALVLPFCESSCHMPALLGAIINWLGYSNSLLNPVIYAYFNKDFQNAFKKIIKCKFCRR
The series is described as follows: Displacement of [3H]-8-OH-DPAT from 5-HT1A receptor in rat hippocampus by liquid scintillation counting. The format is tissue-based. The essentials:
(§2)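 Competition binding with 7–9 compound concentrations, each run in triplicate. 5-HT1A, 5-HT2A and α1 sites were native. 5-HT6 used [3H]-LSD and 5-HT7 used [3H]-5-CT, both on cloned human receptors stably expressed in HEK293 cells. After incubation, samples were vacuum-filtered through GF/B filters and washed with ice-cold buffer. Bound radioactivity was counted by liquid scintillation.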
On the technique in general: Displacement assays read how much labelled ligand stays bound in the presence of the test substance.

Series [8] addresses 5-hydroxytryptamine receptor 2A (Rattus norvegicus, UniProt P14842). The series is described as follows: Displacement of [3H]-ketanserin from 5-HT2A receptor in rat cortex by liquid scintillation counting. The essentials: as §2
In series [9] the target is T2, 5-hydroxytryptamine receptor 7 (Homo sapiens, UniProt P34969). Put plainly: Displacement of [3H]-5-CT from human 5-HT7 receptor expressed in HEK293 cells after 1 hr by liquid scintillation counting. Format: cell-based. The procedure, abridged: as §2
T2 sequence (P34969 whole entry): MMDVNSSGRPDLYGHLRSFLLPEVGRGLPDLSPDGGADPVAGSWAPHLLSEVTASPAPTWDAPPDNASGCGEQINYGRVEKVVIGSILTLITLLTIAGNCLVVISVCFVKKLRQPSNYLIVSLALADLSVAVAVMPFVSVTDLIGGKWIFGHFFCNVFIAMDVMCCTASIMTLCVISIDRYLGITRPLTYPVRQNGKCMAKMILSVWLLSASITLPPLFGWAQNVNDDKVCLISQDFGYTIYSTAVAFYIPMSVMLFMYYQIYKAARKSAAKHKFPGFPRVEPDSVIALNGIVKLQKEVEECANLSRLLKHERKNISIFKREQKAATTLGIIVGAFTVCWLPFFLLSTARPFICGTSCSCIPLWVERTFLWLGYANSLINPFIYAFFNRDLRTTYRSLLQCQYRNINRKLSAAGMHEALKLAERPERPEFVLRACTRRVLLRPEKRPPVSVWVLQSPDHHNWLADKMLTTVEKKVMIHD
Series [10] deals with T3, Adrenergic receptor alpha-1 (Rattus norvegicus, UniProt P15823+P23944+P43140).
T3 sequence (P15823 whole entry): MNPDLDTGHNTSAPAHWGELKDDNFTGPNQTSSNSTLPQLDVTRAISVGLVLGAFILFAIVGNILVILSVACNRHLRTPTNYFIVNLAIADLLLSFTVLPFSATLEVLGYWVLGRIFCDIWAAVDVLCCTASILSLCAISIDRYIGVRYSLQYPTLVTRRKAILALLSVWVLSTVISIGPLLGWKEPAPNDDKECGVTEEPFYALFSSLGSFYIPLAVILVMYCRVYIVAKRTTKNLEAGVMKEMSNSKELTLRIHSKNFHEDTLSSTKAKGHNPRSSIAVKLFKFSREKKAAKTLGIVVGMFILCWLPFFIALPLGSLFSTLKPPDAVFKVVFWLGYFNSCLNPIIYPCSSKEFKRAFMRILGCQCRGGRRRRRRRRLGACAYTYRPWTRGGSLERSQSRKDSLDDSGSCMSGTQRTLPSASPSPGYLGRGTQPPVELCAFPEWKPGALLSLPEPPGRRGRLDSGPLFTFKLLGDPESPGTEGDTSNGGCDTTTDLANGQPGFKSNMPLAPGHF
T3 sequence (P23944 whole entry): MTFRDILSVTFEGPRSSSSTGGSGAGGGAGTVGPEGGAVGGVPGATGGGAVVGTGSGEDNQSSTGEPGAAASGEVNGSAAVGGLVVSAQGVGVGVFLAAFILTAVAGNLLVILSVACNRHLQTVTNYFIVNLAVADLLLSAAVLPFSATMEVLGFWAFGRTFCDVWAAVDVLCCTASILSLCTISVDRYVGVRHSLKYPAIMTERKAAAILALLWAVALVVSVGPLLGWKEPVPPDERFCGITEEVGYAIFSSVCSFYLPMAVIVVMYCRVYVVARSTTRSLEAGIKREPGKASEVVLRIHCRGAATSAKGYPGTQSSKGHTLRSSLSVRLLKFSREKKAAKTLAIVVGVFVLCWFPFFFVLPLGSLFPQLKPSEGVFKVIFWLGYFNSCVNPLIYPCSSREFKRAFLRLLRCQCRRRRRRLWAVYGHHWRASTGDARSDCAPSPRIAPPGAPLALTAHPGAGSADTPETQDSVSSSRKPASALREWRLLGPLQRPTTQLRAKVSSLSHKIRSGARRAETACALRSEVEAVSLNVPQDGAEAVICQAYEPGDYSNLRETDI
T3 sequence (P43140 whole entry): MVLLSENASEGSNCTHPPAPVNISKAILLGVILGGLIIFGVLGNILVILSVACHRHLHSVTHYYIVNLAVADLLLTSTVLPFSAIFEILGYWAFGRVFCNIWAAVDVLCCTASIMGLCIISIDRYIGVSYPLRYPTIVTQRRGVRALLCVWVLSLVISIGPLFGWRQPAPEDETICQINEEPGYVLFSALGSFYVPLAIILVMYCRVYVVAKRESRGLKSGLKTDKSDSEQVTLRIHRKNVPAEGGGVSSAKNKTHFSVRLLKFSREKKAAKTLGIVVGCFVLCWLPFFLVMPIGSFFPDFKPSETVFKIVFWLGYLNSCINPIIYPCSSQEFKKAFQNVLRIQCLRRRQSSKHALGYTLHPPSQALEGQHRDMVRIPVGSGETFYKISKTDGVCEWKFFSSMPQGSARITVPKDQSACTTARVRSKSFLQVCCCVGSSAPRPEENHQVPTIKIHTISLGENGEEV
Put plainly: Displacement of [3H]-prazosin from alpha 1 receptor in rat cortex by liquid scintillation counting. The essentials: as §2

In series [11] the target is 5-hydroxytryptamine receptor 6 (Homo sapiens, UniProt P50406). Put plainly: Displacement of [3H]-LSD from human 5-HT6 receptor expressed in HEK293 cells after 1 hr by liquid scintillation counting. Format: cell-based. The essentials: as §2
Sequence of 5-hydroxytryptamine receptor 6 (P50406 whole entry): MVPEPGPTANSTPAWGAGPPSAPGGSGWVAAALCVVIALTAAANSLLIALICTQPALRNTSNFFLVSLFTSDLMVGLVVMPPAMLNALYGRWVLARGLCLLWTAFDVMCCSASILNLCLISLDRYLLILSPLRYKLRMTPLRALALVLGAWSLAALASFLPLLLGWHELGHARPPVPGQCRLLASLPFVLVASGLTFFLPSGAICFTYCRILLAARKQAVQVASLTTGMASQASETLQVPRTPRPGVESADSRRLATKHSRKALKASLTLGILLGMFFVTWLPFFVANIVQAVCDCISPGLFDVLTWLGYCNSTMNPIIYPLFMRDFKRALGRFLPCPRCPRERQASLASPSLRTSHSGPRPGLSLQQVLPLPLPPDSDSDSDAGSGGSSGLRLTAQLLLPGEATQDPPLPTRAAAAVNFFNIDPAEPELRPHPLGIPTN
The next series relates to HEK293. The series is described as follows: Selectivity ratio of Ki for 5-HT1A receptor in rat hippocampus to Ki for human 5-HT7 receptor expressed in HEK293 cells. Format: cell-based.
Series [12] concerns the target T2, 5-hydroxytryptamine receptor 7. The series is described as follows: Antagonist activity at human 5-HT7 receptor expressed in CHO cells assessed as inhibition of serotonin-induced intracellular cAMP accumulation preincubated for 20 mins measured after 10 mins by radioimmunoassay. The format is functional, cell-based. In general terms: cAMP levels reflect the balance of adenylyl cyclase and phosphodiesterase activity.

pKi: −log10 of the molar value.

For orientation: pKi means the Ki on a negative log10 scale, so that one unit is a factor of ten. The term Ki denotes a measure of affinity in units of concentration, obtained from inhibition or displacement. One may read the Kb as the equilibrium dissociation constant of an antagonist, usually derived from a functional assay.

Sequence of 5-hydroxytryptamine receptor 2A (P14842 whole entry): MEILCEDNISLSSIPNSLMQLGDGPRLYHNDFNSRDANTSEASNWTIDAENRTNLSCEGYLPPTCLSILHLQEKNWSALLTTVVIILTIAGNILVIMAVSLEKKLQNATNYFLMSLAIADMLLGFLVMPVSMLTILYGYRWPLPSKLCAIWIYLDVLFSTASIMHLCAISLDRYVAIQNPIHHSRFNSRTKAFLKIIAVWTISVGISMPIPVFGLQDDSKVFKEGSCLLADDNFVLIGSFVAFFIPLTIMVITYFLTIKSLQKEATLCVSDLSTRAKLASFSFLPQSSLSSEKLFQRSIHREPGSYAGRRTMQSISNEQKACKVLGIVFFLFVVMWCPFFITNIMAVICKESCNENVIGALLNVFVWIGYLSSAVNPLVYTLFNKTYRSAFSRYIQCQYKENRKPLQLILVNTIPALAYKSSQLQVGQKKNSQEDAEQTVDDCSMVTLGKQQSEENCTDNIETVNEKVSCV

For `CC1CCN(CC[C@H]2CCCN2S(=O)(=O)c2cccc(O)c2)CC1`, the Time with Mus musculus [1] worked out at 136.1 s; with Mus musculus [2], 110.8 s; in the series on Mus musculus [3], 139.3 s. The figures for the Activity with Mus musculus [4], with Mus musculus [5] and in the series with Mus musculus [6] were 33%, “Non-toxic” and “Non-toxic”, respectively.
As for `CCN(CCCCN1CCC2CCCCC2C1)S(=O)(=O)c1cccc2cccnc12` (centres undefined), the negative logarithm of the Ki (pKi) is 5.96 in series [7], 5.20 in [8], 7.89 in series [9] and 5.71 in series [11]. The molecule further came in with a Ki in series [10] of 155 nM. For the same molecule, the Ratio Ki in the series with HEK293 turned out to be 84.5. The Kb in series [12] was found to be 140 nM. For the same molecule, the Time is recorded as 155.2 s with Mus musculus [1], 128.1 s with Mus musculus [2] and 182.3 s in the series with Mus musculus [3]. Also, the Activity is given as 22% in the series with Mus musculus [4], “Non-toxic” in the series on Mus musculus [5] and “Non-toxic” in the series on Mus musculus [6].

Values taken from ChEMBL document CHEMBL1914452, “Arene- and quinoline-sulfonamides as novel 5-HT7 receptor ligands” (Bioorg Med Chem, 2011).
